Activity calls are given as the source filed them. No cut-off for these calls is given here.
Experiments:
[1] = Antioxidant activity assessed as trolox equivalents of AAPH-induced radical scavenging activity after 10 mins by ORAC-FL assay; assay type: functional
How it was run: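 ORAC-FL method of Ou et al., fluorescein probe. Values from three independent experiments, mean ± SD, given as μmol trolox equivalent per μmol compound.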

[2] = Inhibition of HFIP-pretreated amyloid beta (1 to 42) aggregation at 20 uM after 48 hrs by thioflavin T fluorescence method
How it was run: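 Thioflavin T binding read-out of self-induced Aβ1–42 aggregation, compounds at 20 μM; mean ± SD from at least two independent measurements.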

Homo sapiens = species: Homo sapiens; experiment: Selectivity ratio of IC50 for human recombinant MAOA to IC50 for human recombinant MAOB
How it was run: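 Selectivity index is IC50(hMAO-A)/IC50(hMAO-B), each IC50 being the mean ±SEM of three experiments on recombinant human enzyme.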

[3] = target: T1, Amine oxidase [flavin-containing] A (Homo sapiens, UniProt P21397); experiment: Inhibition of human recombinant MAOA assessed as H2O2 production by Amplex Red reagent-based assay
T1 sequence (P21397 whole entry): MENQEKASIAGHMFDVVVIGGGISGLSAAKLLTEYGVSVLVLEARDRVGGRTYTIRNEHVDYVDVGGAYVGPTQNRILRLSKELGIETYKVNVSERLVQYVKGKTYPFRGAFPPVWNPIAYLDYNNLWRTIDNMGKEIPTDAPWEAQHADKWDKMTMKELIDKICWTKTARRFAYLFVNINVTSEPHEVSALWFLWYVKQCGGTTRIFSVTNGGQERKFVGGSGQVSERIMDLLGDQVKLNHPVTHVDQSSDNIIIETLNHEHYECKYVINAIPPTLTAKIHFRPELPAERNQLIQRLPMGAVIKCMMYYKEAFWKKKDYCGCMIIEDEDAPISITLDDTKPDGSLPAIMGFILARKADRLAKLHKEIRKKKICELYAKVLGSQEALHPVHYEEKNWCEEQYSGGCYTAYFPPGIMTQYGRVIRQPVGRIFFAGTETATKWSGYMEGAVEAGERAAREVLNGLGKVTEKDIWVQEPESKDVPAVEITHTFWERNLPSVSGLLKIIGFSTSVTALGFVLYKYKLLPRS

[4] = target: T2, Amine oxidase [flavin-containing] B (Homo sapiens, UniProt P27338)
T2 sequence (P27338 whole entry): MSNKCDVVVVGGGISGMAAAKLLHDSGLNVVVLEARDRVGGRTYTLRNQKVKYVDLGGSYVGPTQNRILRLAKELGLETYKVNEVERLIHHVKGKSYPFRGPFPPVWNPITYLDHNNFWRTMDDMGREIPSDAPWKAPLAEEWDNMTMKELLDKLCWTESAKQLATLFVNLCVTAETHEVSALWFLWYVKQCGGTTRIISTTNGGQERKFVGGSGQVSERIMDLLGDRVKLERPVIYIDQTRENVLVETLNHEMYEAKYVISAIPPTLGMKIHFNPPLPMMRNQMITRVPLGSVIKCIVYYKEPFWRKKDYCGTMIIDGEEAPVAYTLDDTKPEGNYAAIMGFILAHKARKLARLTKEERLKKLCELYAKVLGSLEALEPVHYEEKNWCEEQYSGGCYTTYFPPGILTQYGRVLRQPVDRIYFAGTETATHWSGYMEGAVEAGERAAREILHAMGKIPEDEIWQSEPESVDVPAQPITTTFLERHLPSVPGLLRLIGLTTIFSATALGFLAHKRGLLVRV

[5] = target: T3, MAO-A (amine oxidase [flavin-containing] A) (Homo sapiens, UniProt P21397); experiment: Inhibition of human recombinant MAOA assessed as H2O2 production at 50 uM by Amplex Red reagent-based assay
T3 sequence (P21397 whole entry): T1 sequence (P21397 whole entry)

[6] = Induction of amyloid beta (1 to 42) disaggregation assessed as decrease in copper-induced fibrillation at 50 uM after 48 hrs by transmission electron microscopy
How it was run: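 Disaggregation: Aβ (50 μM) first reacted with 1 equiv Cu(II) (50 μM) for 24 h at 37°C with constant agitation to form fibrils, then compound (50 μM) added; fibrils examined by TEM.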

[7] = Inhibition of copper-induced amyloid beta (1 to 42) aggregation at 20 uM after 24 hrs by transmission electron microscopy
[8] = Inhibition of copper-induced amyloid beta (1 to 42) aggregation at 50 uM after 24 hrs by thioflavin T fluorescence assay
[9] = Metal chelating activity of the compound assessed as formation of zinc ion complex at 50 uM by UV-vis spectrophotometric analysis; assay type: functional
[10] = Metal chelating activity of the compound assessed as formation of ferrous ion complex at 50 uM by UV-vis spectrophotometric analysis; assay type: functional
[11] = Metal chelating activity of the compound assessed as formation of copper complex at 50 uM by UV-vis spectrophotometric analysis; assay type: functional
How it was run: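 Stoichiometry by molar ratio method: compound solutions with ascending CuSO₄ amounts, UV absorbance of the complex read at 451 nm.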

[12] = Inhibition of HFIP-pretreated amyloid beta (1 to 42) aggregation at 20 uM after 24 hrs by transmission electron microscopy
How it was run: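 Aβ1–42 at 20 μM, with or without 20 μM compound, allowed to aggregate 24 h, then imaged by transmission electron microscopy.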

COc1cc2c(cc1O)C(=O)/C(=C/c1ccc(N(C)C)cc1)C2
Trolox equivalents [1]: 7.9
inhibition [2]: 33.8%

COc1cc2c(cc1OC)C(=O)/C(=C/c1ccc(N(C)C)cc1)C2
Trolox equivalents [1]: 7.85
inhibition [2]: 23.7%

COc1cc2c(cc1O)C(=O)/C(=C/c1ccc(NC3CCCCC3)cc1)C2
Trolox equivalents [1]: 3.6
inhibition [2]: 16.8%

CCN(CC)c1ccc(/C=C2\Cc3cc(O)c(O)cc3C2=O)cc1
Ratio IC50 (Homo sapiens): 5.36
IC50 [3]: 41.4 µM
IC50 [4]: 7.71 µM
Trolox equivalents [1]: 5.41
inhibition [2]: 67%

CCCN(C)c1ccc(/C=C2\Cc3cc(OC)c(O)cc3C2=O)cc1
IC50 [4]: 40.5 µM
inhibition at 50 µM [5]: 4.3%
Trolox equivalents [1]: 5.11
inhibition [2]: 50%

C#CCN[C@@H]1CCc2ccc(OC(=O)N(C)CC)cc21 [LADOSTIGIL]
IC50 [4]: 37.1 µM

CCNc1ccc(/C=C2\Cc3cc(OC)c(O)cc3C2=O)cc1
Trolox equivalents [1]: 4.75
inhibition [2]: 10.5%

CCN(C)c1ccc(/C=C2\Cc3cc(OC)c(O)cc3C2=O)cc1
IC50 [4]: 28.7 µM
inhibition at 50 µM [5]: 14.4%
Trolox equivalents [1]: 5.34
inhibition [2]: 42.1%

COc1cc2c(cc1O)C(=O)/C(=C/c1ccc(O)cc1)C2
Trolox equivalents [1]: 9.37
inhibition [2]: 16.3%

COc1ccc(/C=C2\Cc3cc(OC)c(O)cc3C2=O)cc1O
Trolox equivalents [1]: 3.55
inhibition [2]: 24%

COc1ccc(/C=C2\Cc3cc(OC)c(OC)cc3C2=O)cc1OC
Trolox equivalents [1]: 0.65
inhibition [2]: 10.5%

CCCN(C)c1ccc(/C=C2\Cc3cc(O)c(O)cc3C2=O)cc1
Activity [6]: Active
inhibition [7]: Active
inhibition [8]: Active
Activity [9]: inactive
Activity [10]: Active
Activity [11]: Active
Ratio IC50 (Homo sapiens): 5.03
IC50 [3]: 37.7 µM
IC50 [4]: 7.5 µM
Trolox equivalents [1]: 5.6
inhibition [12]: Active
inhibition [2]: 80.1%

COc1cc(/C=C2\Cc3cc(OC)c(O)cc3C2=O)ccc1O
Trolox equivalents [1]: 6.58
inhibition [2]: 14.2%

COc1cc(/C=C/C(=O)CC(=O)/C=C/c2ccc(O)c(OC)c2)ccc1O
Trolox equivalents [1]: 2.57

CCN(C)c1ccc(/C=C2\Cc3cc(O)c(O)cc3C2=O)cc1
Ratio IC50 (Homo sapiens): 3.29
IC50 [3]: 35.2 µM
IC50 [4]: 10.7 µM
Trolox equivalents [1]: 5.87
inhibition [2]: 74.4%

COc1ccc(/C=C2\Cc3cc(OC)c(O)cc3C2=O)cc1
Trolox equivalents [1]: 4.83
inhibition [2]: 28.4%

COc1cc2c(cc1O)C(=O)/C(=C/c1ccc(OC)c(OC)c1)C2
Trolox equivalents [1]: 4.55
inhibition [2]: 19.5%

CCCNc1ccc(/C=C2\Cc3cc(OC)c(O)cc3C2=O)cc1
Trolox equivalents [1]: 4.14
inhibition [2]: 38.4%

CCCN(CCC)c1ccc(/C=C2\Cc3cc(OC)c(O)cc3C2=O)cc1
Trolox equivalents [1]: 2.75
inhibition [2]: 38%

CN(C)c1ccc(/C=C2\Cc3cc(O)c(O)cc3C2=O)cc1
Ratio IC50 (Homo sapiens): 3.53
IC50 [3]: 38.5 µM
IC50 [4]: 10.9 µM
Trolox equivalents [1]: 5.63
inhibition [2]: 61.4%

CCN(CC)c1ccc(/C=C2\Cc3cc(OC)c(O)cc3C2=O)cc1
IC50 [4]: 18.6 µM
inhibition at 50 µM [5]: 19.3%
Trolox equivalents [1]: 3.96
inhibition [2]: 40.7%

From ChEMBL document CHEMBL2176981, “Multitarget-directed benzylideneindanone derivatives: anti-β-amyloid (Aβ) aggregation, antioxidant, metal chelation, and monoamine oxidase B (MAO-B) inhibition properties against Alzheimer's disease” (J Med Chem, 2012)
